Laboratory results from ChEMBL document CHEMBL4177753, “Structural Modification of Natural Product Ganomycin I Leading to Discovery of a α-Glucosidase and HMG-CoA Reductase Dual Inhibitor Improving Obesity and Metabolic Dysfunction in Vivo” (J Med Chem, 2018).
Active and inactive are the calls of the source. The rule behind the calls is not given here.

Key:
[1] = Inhibition of rat small intestinal mucosal alpha-glucosidase using p-nitrophenyl-alpha-D-glucopyranoside as substrate by HPLC method
Procedure, shortened: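 Rat intestinal α-glucosidase; after incubation the product 4-nitrophenol is quantified at once by HPLC (gradient from 20% acetonitrile in water with 0.1‰ TFA to 100% acetonitrile over 10 min). Each concentration run 3 times in parallel; % inhibition from peak areas versus control minus control blank; IC50 from the concentration series.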

[2] = test system: Mus musculus; assay: Hypolipidemic activity in ob/ob mouse assessed as decrease in plasma free fatty acid levels administered daily via oral gavage for 31 days; assay type: functional, organism-based
[3] = test system: Mus musculus; assay: Hypolipidemic activity in ob/ob mouse assessed as decrease in fat deposition in liver at 3 mg/kg administered daily via oral gavage for 31 days by […] staining-based microscopic method; assay type: functional, organism-based
Procedure, shortened: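 Male ob/ob mice dosed by gavage (soybean vehicle); liver and abdominal white adipose tissue fixed in 10% formaldehyde-PBS pH 7.4, paraffin-embedded, sectioned, stained with H&E, Oil Red O or sirius red, and examined by light microscopy.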

[4] = test system: Mus musculus; assay: Reduction of plasma LPS levels in ob/ob mouse at 3 mg/kg administered daily via oral gavage for 31 days by ELISA relative to vehicle-treated control; assay type: functional; design: scale not given: the % may be the effect or the level left
Procedure, shortened: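 Male ob/ob mice treated daily by gavage (soybean vehicle); plasma LPS and TNF-α quantified by ELISA kits. For antibiotic groups, ob/ob mice first received an oral antibiotic cocktail (ampicillin 1 g/L, vancomycin, neomycin, gentamycin, erythromycin) for three weeks, then 3.0 mg/kg/day; n = 8 per group.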

[5] = test system: Mus musculus; assay: Upregulation of Il10 mRNA expression in ob/ob mouse ileum at 3 mg/kg administered daily via oral gavage for 31 days by RNA-seq analysis; assay type: functional, organism-based
[6] = Half life in Sprague-Dawley rat at 2 mg/kg, po; assay type: ADME, organism-based; conditions: in vivo
Procedure, shortened: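 Male Sprague-Dawley rats (n = 6, 0.21–0.23 kg), single oral dose 2.0 mg/kg. Orbital blood sampled 0–16 h into heparinized tubes. Plasma was protein-precipitated with methanol, with internal standard added. Quantified by UPLC-ESI(+)-QTOF-MS in SIM mode on a C18 column with a methanol/0.3% formic acid water gradient. Linear range 0.54–107 ng/ml.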

CC(C)=CCC/C(C)=C/CCC1=C[C@H](c2ccc(C(C)(C)C)cc2)OC1=O
IC50 [1]: 0.04 µM | Activity [2]: Dose-dependent effect | Activity [3]: Active | Activity [4]: 40.9% | Activity [5]: Active | half-life [6]: 1.8 h
